The test system of one data set is KB. Nature of the data set: Cytotoxicity against human KB cells upto 56 uM. The class given is cell-based. The method in brief: (§1)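 Cytotoxicity was measured by a colorimetric method on purified compounds. The cells were human epidermoid carcinoma (KB), human breast cancer (BC), human lung cancer (NCI-H187) and African green monkey kidney fibroblast (Vero) cells.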

The subject of a further data set is Vero. The data set is described as follows: Cytotoxicity against Vero cells upto 140 uM. The class given is cell-based. To be noted: chlorocebus sabaeus. The gist of the method:
as §1

Data set [1] is described as follows: Cytotoxicity against human NCI-H187 cells upto 56 uM. The class given is cell-based. The gist of the method: as §1
The nature of data set [2]: Cytotoxicity against human BC cells upto 56 uM. The class given is cell-based. To be noted: for Activity: human, bc. The gist of the method:
as §1

The next data set concerns Plasmodium falciparum. Nature of the data set: Antimalarial activity against multidrug-resistant Plasmodium falciparum K1. The class given is functional, organism-based. The method in brief:
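Microculture radioisotope assay against the multidrug-resistant K1 strain of P. falciparum, with IC50 read out. Dihydroartemisinin was run as the reference standard in the same assay system.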

The structures appear in SMILES notation. Activity calls are given as the source filed them. The rule behind the calls is not given here.

`COc1ccc(/C=C(/C(=C/c2ccc(OC)c(OC)c2)N(C)C=O)N(C)C=O)cc1OC`: the Activity entry (in the data set on KB; in the data set on Vero; in data set [1]; in data set [2]) was “Not Active” each time. In the data set on Plasmodium falciparum, the result was inactive.

Take `O=CNC(=C\c1ccc(O)c(O)c1)/C(=C/c1ccc(O)c(O)c1)NC=O` [CORDYFORMAMIDE]: the Activity entry (with KB; in the data set on Vero; in data set [1]) was “Not Active” each time. The IC50 in data set [2] (Homo sapiens, BC) came to 39 µM; with Plasmodium falciparum it was 18 µM.

In the data set on Plasmodium falciparum, `C[C@H]1[C@@H](O)O[C@@H]2O[C@@]3(C)CC[C@H]4[C@H](C)CC[C@@H]1[C@@]24OO3` [ARTENIMOL] had an IC50 of 0.0042 µM.

As for `CC(=O)O/C=N/C(=C\c1ccc(OC(C)=O)c(OC(C)=O)c1)C(=C/c1ccc(OC(C)=O)c(OC(C)=O)c1)/N=C/OC(C)=O`, the Activity result (in the data set on KB; in the data set on Vero; in data set [1]; in data set [2]) was “Not Active” each time. Further, the result with Plasmodium falciparum was inactive.

For orientation: IC50 means the midpoint of a concentration-inhibition curve. High values mean a need for much substance, low ones inhibition by little substance.

Source of the values: ChEMBL document CHEMBL1142098, “A xanthocillin-like alkaloid from the insect pathogenic fungus Cordyceps brunnearubra BCC 1395” (J Nat Prod, 2007).
